High-throughput results as filed in PubChem.
The list is not random: actives were taken first. Their share in the collection is about 3.7%.
XBP1 UPR activ = adaptive UPR (XBP1) activation | AID 463104 | CHO-XBP1 luciferase reporter, IRE1-XBP1 UPR activation, luminescence; percent of tunicamycin response, DMSO as zero | activation, % at 20 µM | hit rate 0.33% among 330,000;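 active = versus positive control, 20 µM dose yields 30% or more activation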;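 note: 100% = tunicamycin at 10 µg/mL and 0% = DMSO only wells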
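assay system = CHO-XBP1 luciferase reporter cells | amount = 1000 cells/well | buffer or medium = F12 plus 10% FBS | compound dosing = single point, 20 µM final compound, 1% DMSO | incubation = 16-18 h cell attachment at 37 °C, then 6 h compound exposure | detection = Steady-Glo luminescence read | controls = tunicamycin 10 µg/mL and vehicle-only wells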
Mdm2 ligase inh = blocks human Mdm2 ubiquitin ligase activity. Q00987. cell-based MDM2 ubiquitination luciferase reporter, 2 h; 0 = plate control, 100 = twice control, blank-subtracted. signal enhancement, % at 5 µM. hit rate 0.11% among 210,000. AID 1230;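 active = signal enhancement of 30% or more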;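 note: luminescence tracks abundance of the self-degrading MDM2-luciferase fusion protein; higher signal means inhibition of MDM2 E3 ligase activity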
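Material: stable MDM2–luciferase fusion reporter cells / Quantity: 2000 cells/well / Dosing: single 5 µM compound dose, 0.2% final DMSO / Buffer or medium: DMEM / Schedule: 4 h cell settling then 2 h compound exposure, 37 °C / Detection: luminescence with SteadyLite reagent, 15 min at room temperature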
UPR CHOP act = activators of apoptotic arm of unfolded protein response (CHOP) | CHO-CHOP luciferase reporter, UPR activation, luminescence; percent of tunicamycin response over DMSO baseline | activation, % at 10 µM | hit rate 0.34% among 330,000 | AID 449763;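 active = at 10 µM dose, activation of 40% or more, normalized to positive control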;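 note: 100% = tunicamycin at 10 µg/mL and 0% = DMSO alone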
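measured by = luciferase luminescence | assay system = CHO-CHOP cells, stable luciferase reporter of PERK-eIF2a-CHOP signalling | amount = 500 reporter cells seeded per well | timing = 6 h compound exposure at 37 °C after overnight seeding | controls = positive tunicamycin 10 µg/mL, negative DMSO alone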
Mdm2-MdmX inh = human Mdm2/MdmX binding inhibition. hit rate 3% among 330,000. SaOS-2 split-luciferase Mdm2/MdmX complementation, luminescence. inhibition, % at 8 µM. O15151+Q00987. AID 485346;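 active = inhibition of at least 50% at 8 µM in the primary screen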
Dynein cargo inh = blocks dynein driven cargo transport along microtubules. AID 1381. hit rate 0.47% among 220,000. z-score, hits read low. 3617.4 mouse cells, GR-EGFP nuclear translocation imaging; test concentration mostly 20 µM; stimulated with dexamethasone, 1 µM; stronger effect = lower value;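 active = plate z-score of nuclear minus cytoplasmic receptor signal below a set negative limit, without overly bright fluorescence or cell loss, cut at about -3.5 in these data, passing the limit was not always enough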;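 note: z-score of nuclear minus cytoplasmic ring GR-EGFP intensity difference per well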
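Schedule: 48 h induction, then 1 h compound, then 30 min agonist, 37 °C. Buffer or medium: tetracycline-free induction medium containing charcoal-stripped FBS. Reagent: 1.0 µM final dexamethasone stimulus. Evaluation: nuclear versus cytoplasmic GR-EGFP signal, averaged per well. Signal: high-content fluorescence imaging after fixation.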
B2AR ag = human beta-2 adrenergic receptor agonism by FAP | Am2.2-beta2AR cells, FAP receptor internalization, flow cytometry | response, % (concentration not given with the values) | P07550 | hit rate 0.43% among 340,000;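 active = response above a set limit, near 3 SD of response in nonfluorescent compounds, cut at about 42% in these data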
Target sequence (P07550 whole entry, looked up): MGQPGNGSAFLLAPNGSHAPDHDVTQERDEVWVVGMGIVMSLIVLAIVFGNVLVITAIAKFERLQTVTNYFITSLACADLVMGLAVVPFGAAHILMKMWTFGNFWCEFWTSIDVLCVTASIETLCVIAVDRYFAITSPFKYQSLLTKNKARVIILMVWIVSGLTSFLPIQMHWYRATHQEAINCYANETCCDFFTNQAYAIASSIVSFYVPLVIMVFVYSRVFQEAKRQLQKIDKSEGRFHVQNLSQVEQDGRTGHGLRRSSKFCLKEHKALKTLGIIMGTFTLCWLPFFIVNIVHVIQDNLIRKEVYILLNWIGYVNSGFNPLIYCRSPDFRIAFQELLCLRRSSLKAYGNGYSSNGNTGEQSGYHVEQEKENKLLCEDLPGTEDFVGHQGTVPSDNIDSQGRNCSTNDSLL
Mdm2 MdmX conf = confirmation of human Mdm2/MdmX interaction inhibitors. shares compounds with Mdm2-MdmX inh. Mdm2-MdmX binding, luminescent assay. inhibition, % at 8 µM. hit rate 55% among 10,000; in the data active = inhibition above about 40%
FLuc counter = counter-screen for Mdm2/MdmX inhibitors: full-length luciferase | hit rate 77% among 6,200 | shares compounds with Mdm2-MdmX inh | SaOS-2 full-length luciferase counterscreen, luminescence | AID 504607 | inhibition, % at 8 µM;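 active = mean inhibition at 8 µM reaching about 37%, which flags the compound as non-specific, limit read from the data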;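 note: p53-null SaOS-2 cells with luciferase driven by a doxycycline-inducible promoter; compound on cells about two nights before reading with doxycycline added after day one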
Active calls of the source: *.

For CN(C)CCCN(C(=O)c1ccc(C(=O)c2ccccc2)cc1)c1nc2cc3c(cc2s1)OCCO3 the results were XBP1 UPR activ -2.1, UPR CHOP act 3.6, Mdm2-MdmX inh 53.5*, B2AR ag 14.9, Mdm2 MdmX conf 38.8 and FLuc counter 87.4*.
Screening Cc1cc(-c2nnc3n2N=C(c2ccc(-c4ccccc4)cc2)CS3)n[nH]1 returned XBP1 UPR activ 8.9, Mdm2 ligase inh -16.4, UPR CHOP act 7.3, Mdm2-MdmX inh 69.7*, Dynein cargo inh -0.251, B2AR ag 0.4 and Mdm2 MdmX conf 12.2.
`CCCCN(C)S(=O)(=O)c1ccc(C(=O)Nc2nnc(CSC)o2)cc1` gave XBP1 UPR activ -1.6, Mdm2 ligase inh 5.8, UPR CHOP act 2.1, Mdm2-MdmX inh 51.2*, Dynein cargo inh -0.678, B2AR ag 2.7 and Mdm2 MdmX conf 27.1.
`CNC(=O)c1c(NC(=O)c2ccc(S(=O)(=O)N3CCCc4ccccc43)cc2)sc2c1CCN(C)C2` gave XBP1 UPR activ 11.5, Mdm2 ligase inh -6.0, UPR CHOP act -0.3, Mdm2-MdmX inh 26.9, Dynein cargo inh -0.0291 and B2AR ag -67.0.
For Cc1ccc(CNC(=O)CN(C(=O)C2(C)CC(=O)N=C3C=CC=CN32)c2cccc(C)c2C)cc1 (centres undefined) the results were XBP1 UPR activ -1.1, UPR CHOP act 1.5, Mdm2-MdmX inh 13.3 and B2AR ag 2.1.
COc1ccc(C(=O)NCc2ccc(F)cc2)cc1S(=O)(=O)N1CCCC1 was read as XBP1 UPR activ 0.6, UPR CHOP act -1.7, Mdm2-MdmX inh 16.8 and B2AR ag 3.1.
Screening Cc1ccc(S(=O)(=O)N(C)C)cc1NC(=O)COC(=O)CNC(=O)c1cccs1 returned XBP1 UPR activ -0.7, UPR CHOP act 0.5, Mdm2-MdmX inh 16.3 and B2AR ag -13.0.
CCOc1ccc(/C=N/Nc2ccc(Cl)nn2)c(O)c1 was read as XBP1 UPR activ -2.0, UPR CHOP act 4.6, Mdm2-MdmX inh 54.3*, B2AR ag -2.4, Mdm2 MdmX conf 38.4 and FLuc counter 57.8*.
Screening COc1cc(CCC(C)=O)ccc1OC(=O)c1c(F)cccc1Cl returned XBP1 UPR activ 4.3, Mdm2 ligase inh -2.2, UPR CHOP act 8.2, Mdm2-MdmX inh -107.7, Dynein cargo inh 0.899 and B2AR ag -1.4.
`O=C(Nc1ccc(OC(F)F)cc1)Nc1cccc(C(F)(F)F)c1` gave XBP1 UPR activ 11.1, Mdm2 ligase inh -16.3, UPR CHOP act 9.5, Mdm2-MdmX inh 76.0*, Dynein cargo inh -0.685, B2AR ag 8.1, Mdm2 MdmX conf 93.2* and FLuc counter 24.4.
Screening Cc1cccc(C(=O)O/N=C(\N)c2ccccn2)c1 returned XBP1 UPR activ -12.3, UPR CHOP act -8.9, Mdm2-MdmX inh 65.1*, B2AR ag 3.6, Mdm2 MdmX conf 63.0* and FLuc counter 99.6*.
Screening COc1cccc(-c2nn(-c3ccc(C)cc3)cc2C(=O)N2CCc3cc(OC)c(OC)cc3C2)c1 returned XBP1 UPR activ -1.4, UPR CHOP act 1.7, Mdm2-MdmX inh 58.0*, B2AR ag 17.2, Mdm2 MdmX conf 67.2* and FLuc counter 85.6*.
Screening O=C(N[C@@H]1C/C=C\C[C@H](CC(=O)N(CCO)Cc2ccccc2)C(=O)NC[C@@H](c2ccccc2)OC1=O)OCC1c2ccccc2-c2ccccc21 returned XBP1 UPR activ -2.3, UPR CHOP act 2.9, Mdm2-MdmX inh 50.7*, B2AR ag 8.9 and Mdm2 MdmX conf 6.7.
For O=C(CN1CCN(C(=O)CN2C(=O)NC3(CCCC3)C2=O)CC1)Nc1cccc(F)c1 the results were XBP1 UPR activ -0.3, UPR CHOP act -0.6, Mdm2-MdmX inh -20.7 and B2AR ag -1.3.
CC1(C)Cc2c(sc(NC(=O)c3ccc(S(=O)(=O)N4CCCC4)cc3)c2C#N)C(C)(C)N1 was read as XBP1 UPR activ 0.0, UPR CHOP act 0.4, Mdm2-MdmX inh 21.3 and B2AR ag -19.2.
For COCC(=O)O[C@]1(CCN(C)CCCc2nc3ccccc3[nH]2)CCc2cc(F)ccc2[C@@H]1C(C)C the results were XBP1 UPR activ 0.9, Mdm2 ligase inh -1.2, UPR CHOP act 3.9, Mdm2-MdmX inh 93.0*, Dynein cargo inh -0.323, B2AR ag 41.0, Mdm2 MdmX conf 53.2* and FLuc counter 36.4*.
Screening CC(=O)Nc1ccc(S(=O)(=O)NCCC(=O)NC(C)c2cccs2)cc1 (centres undefined) returned XBP1 UPR activ 3.4, UPR CHOP act 2.5, Mdm2-MdmX inh 5.4 and B2AR ag 0.0.
For NC(=O)c1cc2ccncc2c2ccccc12 the results were XBP1 UPR activ -4.3, Mdm2 ligase inh -26.4, UPR CHOP act -3.2, Mdm2-MdmX inh 89.8*, Dynein cargo inh -0.498, B2AR ag -3.9, Mdm2 MdmX conf 94.2* and FLuc counter 51.5*.
Screening COc1ccc(C(=O)Nc2cc(-c3nn4c(C)nnc4s3)ccc2C)cc1 returned XBP1 UPR activ -1.2, Mdm2 ligase inh -22.1, UPR CHOP act 1.0, Mdm2-MdmX inh 7.7, Dynein cargo inh -0.284 and B2AR ag -8.3.
Screening COc1ccc(-n2nc(C(=O)NCC(=O)NCc3ccccc3OC)c3ccccc3c2=O)c(OC)c1 returned XBP1 UPR activ -1.0, Mdm2 ligase inh -2.0, UPR CHOP act -0.8, Mdm2-MdmX inh -36.0, Dynein cargo inh -0.274 and B2AR ag -1.2.
Screening CCC1CSC(Nc2ccc(C(=O)/C=C/c3ccc(Oc4ccccc4)cc3)cc2)=N1 (centres undefined) returned XBP1 UPR activ 1.5, Mdm2 ligase inh -5.7, UPR CHOP act 3.8, Mdm2-MdmX inh 54.9*, Dynein cargo inh -0.596, B2AR ag -5.4 and Mdm2 MdmX conf 26.1.
`N#Cc1c(N)c(C#N)c(-c2ccc3c(c2)OCO3)c2c1CCCC2` gave XBP1 UPR activ 1.1, Mdm2 ligase inh -15.4, UPR CHOP act -0.7, Mdm2-MdmX inh 20.1 and B2AR ag -3.5.
Screening COc1ccc(C(=O)NCCCn2cccn2)cc1OC1CCN(C(C)=O)CC1 returned XBP1 UPR activ -2.3, UPR CHOP act -0.1, Mdm2-MdmX inh 14.8 and B2AR ag -4.8.
Screening C/C(=N\NC(=O)c1c(C)nc2ccccn12)c1ccccc1F returned XBP1 UPR activ -8.2, UPR CHOP act 3.1, Mdm2-MdmX inh 7.2 and B2AR ag -4.2.
CCc1nc(N)nc(N)c1-c1ccc(Cl)cc1 was read as XBP1 UPR activ -4.6, UPR CHOP act -2.8, Mdm2-MdmX inh 51.4*, Dynein cargo inh 0.882, B2AR ag -3.9 and Mdm2 MdmX conf 17.1.
